Test results: ChEMBL document CHEMBL1155153, “Measurement of voriconazole activity against Candida albicans, C. glabrata, and C. parapsilosis isolates using time-kill methods validated by high-performance liquid chromatography” (2007)
Values after ≈ are worked out from the molar mass of the structure shown.

Key:
Format in all cases: functional
Candida albicans [1] = experiment: Antifungal activity against Candida albicans ATCC 90029 by Etest
Method in brief: (§1)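 MIC by Etest, checked against the CLSI (NCCLS M27-A2) broth microdilution method. Both methods agreed within twofold.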

Candida albicans [2] = experiment: Antifungal activity against Candida albicans SC5314 by Etest; method in brief: as §1
Nakaseomyces glabratus [3] = experiment: Antifungal activity against Candida glabrata isolate 1 by Etest; method in brief: as §1
Nakaseomyces glabratus [4] = experiment: Antifungal activity against Candida glabrata isolate 2 by Etest; method in brief: as §1
Candida parapsilosis [5] = experiment: Antifungal activity against Candida parapsilosis isolate 1 by Etest; conditions: Lodderomyces parapsilosis; method in brief: as §1
Candida parapsilosis [6] = experiment: Antifungal activity against Candida parapsilosis isolate 2 by Etest; conditions: Lodderomyces parapsilosis
Candida albicans [7] = experiment: Antifungal activity against Candida albicans ATCC 90029 assessed as maximum log cell kill at MIC after 24 hrs by time-kill method
Candida albicans [8] = experiment: Antifungal activity against Candida albicans ATCC 90029 assessed as maximum log cell kill at 4 times MIC after 24 hrs by time-kill method
Candida albicans [9] = experiment: Antifungal activity against Candida albicans ATCC 90029 assessed as maximum log cell kill at 16 times MIC after 24 hrs by time-kill method
Candida albicans [10] = experiment: Antifungal activity against Candida albicans ATCC 90029 assessed as maximum log cell kill at MIC after 24 to 48 hrs by time-kill method
Candida albicans [11] = experiment: Antifungal activity against Candida albicans ATCC 90029 assessed as maximum log cell kill at 4 times MIC after 24 to 48 hrs by time-kill method
Candida albicans [12] = experiment: Antifungal activity against Candida albicans ATCC 90029 assessed as maximum log cell kill at 16 times MIC after 24 to 48 hrs by time-kill method
Candida albicans [13] = experiment: Antifungal activity against Candida albicans ATCC 90029 assessed as maximum log cell kill at MIC after >48 hrs by time-kill method
Candida albicans [14] = experiment: Antifungal activity against Candida albicans ATCC 90029 assessed as maximum log cell kill at 4 times MIC after >48 hrs by time-kill method
Candida albicans [15] = experiment: Antifungal activity against Candida albicans ATCC 90029 assessed as maximum log cell kill at 16 times MIC after >48 hrs by time-kill method
Candida albicans [16] = experiment: Antifungal activity against Candida albicans SC5314 assessed as maximum log cell kill at MIC after 24 hrs by time-kill method
Candida albicans [17] = experiment: Antifungal activity against Candida albicans SC5314 assessed as maximum log cell kill at 4 times MIC after 24 hrs by time-kill method
Candida albicans [18] = experiment: Antifungal activity against Candida albicans SC5314 assessed as maximum log cell kill at 16 times MIC after 24 hrs by time-kill method
Candida albicans [19] = experiment: Antifungal activity against Candida albicans SC5314 assessed as maximum log cell kill at MIC after 24 to 48 hrs by time-kill method
Nakaseomyces glabratus [20] = experiment: Antifungal activity against Candida glabrata isolate 1 assessed as maximum log cell kill at 4 times MIC after 24 hrs by time-kill method
Candida albicans [21] = experiment: Antifungal activity against Candida albicans SC5314 assessed as maximum log cell kill at 4 times MIC after 24 to 48 hrs by time-kill method
Candida albicans [22] = experiment: Antifungal activity against Candida albicans SC5314 assessed as maximum log cell kill at 16 times MIC after 24 to 48 hrs by time-kill method
Nakaseomyces glabratus [23] = experiment: Antifungal activity against Candida glabrata isolate 1 assessed as maximum log cell kill at MIC after 24 hrs by time-kill method
Nakaseomyces glabratus [24] = experiment: Antifungal activity against Candida glabrata isolate 1 assessed as maximum log cell kill at 16 times MIC after 24 hrs by time-kill method
Nakaseomyces glabratus [25] = experiment: Antifungal activity against Candida glabrata isolate 1 assessed as maximum log cell kill at MIC after 24 to 48 hrs by time-kill method
Nakaseomyces glabratus [26] = experiment: Antifungal activity against Candida glabrata isolate 1 assessed as maximum log cell kill at 4 times MIC after 24 to 48 hrs by time-kill method
Nakaseomyces glabratus [27] = experiment: Antifungal activity against Candida glabrata isolate 1 assessed as maximum log cell kill at 16 times MIC after 24 to 48 hrs by time-kill method
Nakaseomyces glabratus [28] = experiment: Antifungal activity against Candida glabrata isolate 1 assessed as maximum log cell kill at MIC after >48 hrs by time-kill method
Nakaseomyces glabratus [29] = experiment: Antifungal activity against Candida glabrata isolate 1 assessed as maximum log cell kill at 4 times MIC after >48 hrs by time-kill method
Nakaseomyces glabratus [30] = experiment: Antifungal activity against Candida glabrata isolate 1 assessed as maximum log cell kill at 16 times MIC after >48 hrs by time-kill method
Nakaseomyces glabratus [31] = experiment: Antifungal activity against Candida glabrata isolate 2 assessed as maximum log cell kill at MIC after 24 hrs by time-kill method
Nakaseomyces glabratus [32] = experiment: Antifungal activity against Candida glabrata isolate 2 assessed as maximum log cell kill at 4 times MIC after 24 hrs by time-kill method
Nakaseomyces glabratus [33] = experiment: Antifungal activity against Candida glabrata isolate 2 assessed as maximum log cell kill at 16 times MIC after 24 hrs by time-kill method
Nakaseomyces glabratus [34] = experiment: Antifungal activity against Candida glabrata isolate 2 assessed as maximum log cell kill at MIC after 24 to 48 hrs by time-kill method
Nakaseomyces glabratus [35] = experiment: Antifungal activity against Candida glabrata isolate 2 assessed as maximum log cell kill at 4 times MIC after 24 to 48 hrs by time-kill method
Nakaseomyces glabratus [36] = experiment: Antifungal activity against Candida glabrata isolate 2 assessed as maximum log cell kill at 16 times MIC after 24 to 48 hrs by time-kill method
Nakaseomyces glabratus [37] = experiment: Antifungal activity against Candida glabrata isolate 2 assessed as maximum log cell kill at MIC after >48 hrs by time-kill method
Nakaseomyces glabratus [38] = experiment: Antifungal activity against Candida glabrata isolate 2 assessed as maximum log cell kill at 4 times MIC after >48 hrs by time-kill method
Nakaseomyces glabratus [39] = experiment: Antifungal activity against Candida glabrata isolate 2 assessed as maximum log cell kill at 16 times MIC after >48 hrs by time-kill method
Candida parapsilosis [40] = experiment: Antifungal activity against Candida parapsilosis isolate 1 assessed as maximum log cell kill at MIC after 24 hrs by time-kill method
Candida parapsilosis [41] = experiment: Antifungal activity against Candida parapsilosis isolate 1 assessed as maximum log cell kill at 4 times MIC after 24 hrs by time-kill method
Candida parapsilosis [42] = experiment: Antifungal activity against Candida parapsilosis isolate 1 assessed as maximum log cell kill at 16 times MIC after 24 hrs by time-kill method
Candida parapsilosis [43] = experiment: Antifungal activity against Candida parapsilosis isolate 1 assessed as maximum log cell kill at MIC after 24 to 48 hrs by time-kill method
Candida parapsilosis [44] = experiment: Antifungal activity against Candida parapsilosis isolate 1 assessed as maximum log cell kill at 4 times MIC after 24 to 48 hrs by time-kill method
Candida parapsilosis [45] = experiment: Antifungal activity against Candida parapsilosis isolate 1 assessed as maximum log cell kill at 16 times MIC after 24 to 48 hrs by time-kill method
Candida parapsilosis [46] = experiment: Antifungal activity against Candida parapsilosis isolate 1 assessed as maximum log cell kill at MIC after >48 hrs by time-kill method
Candida parapsilosis [47] = experiment: Antifungal activity against Candida parapsilosis isolate 1 assessed as maximum log cell kill at 4 times MIC after >48 hrs by time-kill method
Candida parapsilosis [48] = experiment: Antifungal activity against Candida parapsilosis isolate 1 assessed as maximum log cell kill at 16 times MIC after >48 hrs by time-kill method
Candida parapsilosis [49] = experiment: Antifungal activity against Candida parapsilosis isolate 2 assessed as maximum log cell kill at MIC after 24 hrs by time-kill method
Method in brief: (§2)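 Bloodstream isolate colonies from 48-h Sabouraud dextrose agar cultures were suspended in sterile water. […] Samples taken 0–72 h were plated for CFU. Value is the maximum log difference from drug-free control per time window. Run in duplicate.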

Candida parapsilosis [50] = experiment: Antifungal activity against Candida parapsilosis isolate 2 assessed as maximum log cell kill at 4 times MIC after 24 hrs by time-kill method; method in brief: as §2
Candida parapsilosis [51] = experiment: Antifungal activity against Candida parapsilosis isolate 2 assessed as maximum log cell kill at 16 times MIC after 24 hrs by time-kill method
Candida parapsilosis [52] = experiment: Antifungal activity against Candida parapsilosis isolate 2 assessed as maximum log cell kill at MIC after 24 to 48 hrs by time-kill method; method in brief: as §2
Candida parapsilosis [53] = experiment: Antifungal activity against Candida parapsilosis isolate 2 assessed as maximum log cell kill at 4 times MIC after 24 to 48 hrs by time-kill method; method in brief: as §2
Candida parapsilosis [54] = experiment: Antifungal activity against Candida parapsilosis isolate 2 assessed as maximum log cell kill at 16 times MIC after 24 to 48 hrs by time-kill method
Candida parapsilosis [55] = experiment: Antifungal activity against Candida parapsilosis isolate 2 assessed as maximum log cell kill at MIC after >48 hrs by time-kill method; method in brief: as §2
Candida parapsilosis [56] = experiment: Antifungal activity against Candida parapsilosis isolate 2 assessed as maximum log cell kill at 4 times MIC after >48 hrs by time-kill method; method in brief: as §2
Candida parapsilosis [57] = experiment: Antifungal activity against Candida parapsilosis isolate 2 assessed as maximum log cell kill at 16 times MIC after >48 hrs by time-kill method

SMILES: C[C@@H](c1ncncc1F)[C@](O)(Cn1cncn1)c1ccc(F)cc1F [VORICONAZOLE]
- MIC (Candida albicans [1]): 0.008 µg/mL (≈ 0.0229 µM)
- MIC (Candida albicans [2]): 0.012 µg/mL (≈ 0.0344 µM)
- MIC (Nakaseomyces glabratus [3]): 0.19 µg/mL (≈ 0.544 µM)
- MIC (Nakaseomyces glabratus [4]): 0.032 µg/mL (≈ 0.0916 µM)
- MIC (Candida parapsilosis [5]): 0.008 µg/mL (≈ 0.0229 µM)
- MIC (Candida parapsilosis [6]): 0.016 µg/mL (≈ 0.0458 µM)
- LCK (Candida albicans [7]): -1.23
- LCK (Candida albicans [8]): -1.34
- LCK (Candida albicans [9]): -1.34
- LCK (Candida albicans [10]): -1.77
- LCK (Candida albicans [11]): -1.84
- LCK (Candida albicans [12]): -1.96
- LCK (Candida albicans [13]): -1.63
- LCK (Candida albicans [14]): -1.9
- LCK (Candida albicans [15]): -1.89
- LCK (Candida albicans [16]): -0.61
- LCK (Candida albicans [17]): -0.51
- LCK (Candida albicans [18]): -0.54
- LCK (Candida albicans [19]): -0.56
- LCK (Nakaseomyces glabratus [20]): -0.49
- LCK (Candida albicans [21]): -0.53
- LCK (Candida albicans [22]): -0.58
- LCK (Nakaseomyces glabratus [23]): -0.43
- LCK (Nakaseomyces glabratus [24]): -0.59
- LCK (Nakaseomyces glabratus [25]): -0.74
- LCK (Nakaseomyces glabratus [26]): -0.78
- LCK (Nakaseomyces glabratus [27]): -1
- LCK (Nakaseomyces glabratus [28]): -0.99
- LCK (Nakaseomyces glabratus [29]): -1.08
- LCK (Nakaseomyces glabratus [30]): -1.17
- LCK (Nakaseomyces glabratus [31]): -1.02
- LCK (Nakaseomyces glabratus [32]): -1.1
- LCK (Nakaseomyces glabratus [33]): -1.15
- LCK (Nakaseomyces glabratus [34]): -2.23
- LCK (Nakaseomyces glabratus [35]): -2.39
- LCK (Nakaseomyces glabratus [36]): -2.49
- LCK (Nakaseomyces glabratus [37]): -2.78
- LCK (Nakaseomyces glabratus [38]): -2.99
- LCK (Nakaseomyces glabratus [39]): -3.02
- LCK (Candida parapsilosis [40]): -0.99
- LCK (Candida parapsilosis [41]): -1.64
- LCK (Candida parapsilosis [42]): -1.68
- LCK (Candida parapsilosis [43]): -0.91
- LCK (Candida parapsilosis [44]): -2.67
- LCK (Candida parapsilosis [45]): -2.74
- LCK (Candida parapsilosis [46]): -0.67
- LCK (Candida parapsilosis [47]): -2.37
- LCK (Candida parapsilosis [48]): -2.69
- LCK (Candida parapsilosis [49]): -1.86
- LCK (Candida parapsilosis [50]): -2.7
- LCK (Candida parapsilosis [51]): -3.93
- LCK (Candida parapsilosis [52]): -1.03
- LCK (Candida parapsilosis [53]): -2.13
- LCK (Candida parapsilosis [54]): -3.94
- LCK (Candida parapsilosis [55]): -0.88
- LCK (Candida parapsilosis [56]): -1.12
- LCK (Candida parapsilosis [57]): -4.15
